The nature of data set [1]: folding enthalpy; higher = less favourable; fluorescence melt of hairpins on a sequencing array, two-state fit. The note with it: sodium 0.088 M. The gist of the method: (§1)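 Bootstrapped two-state fits yielded melting temperature and folding enthalpy for library hairpins. Cy3 fluorescence, with annealed Cy3 and quencher oligos, was imaged on a sequenced MiSeq flow cell in 50 mM Na-HEPES pH 8.0, 25 mM NaCl in 2.5 °C steps up to 60 °C, and normalised to pre-quench Cy3 and to control constructs. Four replicates were combined by inverse variance, and fitted temperatures were raised by 9.35 °C to match UV melts.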

The nature of data set [2]: melting temperature; fluorescence melt of hairpins on a sequencing array, two-state fit, raised by 9.35 °C to match UV melts. The note with it: sodium 0.088 M. Put shortly: as §1

In the case of GATCATACGAATGATC ((((((....)))))), in data set [1], the folding enthalpy was -34.4 kcal/mol. In data set [2], the Tm worked out at 44.7 °C.
The like results for GATCGTTAGTACGATC ((((((....)))))) were, in that order, -47.3 kcal/mol and 53.2 °C.
For GCTACCGAAAGGTCCAGC ((((((....)))..))), in data set [1], the folding enthalpy is -11.4 kcal/mol. In data set [2], the Tm amounted to 29 °C.
For GGGTACGGAAACATACCC (((((.(....).))))), in that order: -33.1 kcal/mol and 40.2 °C.
The like results for GATGCCGGAAACGGCACC (.(((((....))))).) were, in that order, -9.72 kcal/mol and 44.5 °C.
The like results for GCCTTGGAAACAAGGC ((((((....)))))) were, in that order, -34.6 kcal/mol and 67.8 °C.
Consider GATCAATACTTGATC ((((((...)))))), for which, in data set [1], the folding enthalpy is -30.4 kcal/mol. In addition, the Tm in data set [2] was determined as 42 °C.
The like results for GGTCTGGGAAACTGGACC ((((..(....)..)))) were, in that order, -31.1 kcal/mol and 45.1 °C.
For GTTGTACGAAAGTAAAC (((.(((....)))))), in that order: -21.9 kcal/mol and 39.7 °C.
As to GGTTTACCGAAAGGTACC (((..(((....)))))), the folding enthalpy in data set [1] is -9.75 kcal/mol. Moreover, the Tm in data set [2] stood at 32.4 °C.
In the case of GGTTATCGAAAGATCACC (((.(((....))).))), the folding enthalpy in data set [1] was -30.4 kcal/mol. In addition, in data set [2], the Tm was determined as 42.3 °C.
Regarding GCTTAGCGAAAGCGAGGC ((.(.((....)).).)), in data set [1], the folding enthalpy is -15.4 kcal/mol. In addition, the Tm in data set [2] amounted to 51.8 °C.
Turning to GACGTCGCGAAAGCGGTC (((..(((....)))))), the folding enthalpy in data set [1] was -11.5 kcal/mol. In data set [2], the Tm was found to be 39.3 °C.
The like results for GGTAGCGGAAACGCTATC (.(((((....))))).) were, in that order, -29.2 kcal/mol and 51.8 °C.
The like results for GCTAGCGAAAGCTACAGC ((((((....)))..))) were, in that order, -15.5 kcal/mol and 39.6 °C.
For GACAGGCGAAAGCCAGTC (((.(((....))).))), in that order: -25.8 kcal/mol and 58.1 °C.
Regarding GCCTGGCGAAAGCCATGC ((.((((....)))).)), the folding enthalpy in data set [1] was -17.2 kcal/mol. For the same sequence, the Tm in data set [2] is 56.7 °C.
For GCAGGCGAAAGCCATTGC ((((((....)))..))), in that order: -13.2 kcal/mol and 42.7 °C.
Turning to GGATACGAAAGTAAATCC ((((((....)))..))), the folding enthalpy in data set [1] is -19.4 kcal/mol. The Tm in data set [2] turned out to be 35.8 °C.
For GGTGTGGGAAACTGCACC ((((..(....)..)))), in that order: -26.3 kcal/mol and 47.7 °C.
For GCGACGCGAAAGCTCCGC (((..((....))..))), in that order: -20.2 kcal/mol and 50.6 °C.
For GCTTTACGAAAGTAAGC (((.(((....)))))), in that order: -22.7 kcal/mol and 46.2 °C.
With GATTGGGGAAACCTGATC (((..((....))..))), in data set [1], the folding enthalpy is -18.6 kcal/mol. In data set [2], the Tm was determined as 30.6 °C.
Turning to GCCTGCGAAAGCAAAGGC ((((((....)))..))), the folding enthalpy in data set [1] is -26.9 kcal/mol. For the same sequence, in data set [2], the Tm came out at 59.3 °C.
As for GGTACCGAAAGGTCACC ((((((....))).))), the folding enthalpy in data set [1] was -17.7 kcal/mol. The Tm in data set [2] stood at 46.8 °C.
For GCCAGCGAAAGCTCGGGC ((((((....)))..))), in that order: -20.4 kcal/mol and 52.3 °C.
For GTGGCACCGAAAGGTCAC (((..(((....)))))), in that order: -14.9 kcal/mol and 42.6 °C.
The like results for GCTGCAGGAAACCACAGC ((((..(....)..)))) were, in that order, -24.9 kcal/mol and 37 °C.
For the sequence GCTTGACGAAAGTCAGC (((.(((....)))))), the folding enthalpy in data set [1] was -23.5 kcal/mol. For the same sequence, in data set [2], the Tm was found to be 55.6 °C.
For GCTTTCGAAAGAAGGAGC ((((((....)))..))), in that order: -17.8 kcal/mol and 31.5 °C.
Take GCAATTCGAAAGAAATGC (((.(((....))).))): the folding enthalpy in data set [1] is -36.8 kcal/mol. For the same sequence, in data set [2], the Tm was found to be 46.1 °C.
For GGGTCACGAAAGTGCCCC (((.(((....))).))), in that order: -27.4 kcal/mol and 63 °C.
For GTAGCCGGAAACGACTAC ((((.((....)).)))), in that order: -34.4 kcal/mol and 46.6 °C.
As for GACCTACCGAAAGGTGTC (((..(((....)))))), the folding enthalpy in data set [1] was -18 kcal/mol. In addition, in data set [2], the Tm is 30.8 °C.
The like results for GATCTAGTGCTAGATC ((((((....)))))) were, in that order, -31.1 kcal/mol and 44.3 °C.
For GTTTTACGAAAGTATAAC (((.(((....))).))), in that order: -23.9 kcal/mol and 37.5 °C.

Values taken from the array DNA melting data of Ke et al. (doi:10.1101/2024.01.08.574731).
